This note sets out measurements from ChEMBL document CHEMBL1139475, “Structural, mutagenic, and kinetic analysis of the binding of substrates and inhibitors of human phenylethanolamine N-methyltransferase” (J Med Chem, 2005).

One may read the Ki as a dissociation constant, usually derived from enzyme kinetics or from competition with a known ligand. Lower therefore signals tighter binding. The Kd is the concentration at which binding is half-saturated. Usually Km stands for the substrate concentration at which the rate is half of its maximum.

Changes are numbered by the printed parent chain. In names and notes the source's numbering stands.

The target of data set [1] is T1, Phenylethanolamine N-methyltransferase (Homo sapiens, UniProt P11086).
T1 sequence (P11086 whole entry): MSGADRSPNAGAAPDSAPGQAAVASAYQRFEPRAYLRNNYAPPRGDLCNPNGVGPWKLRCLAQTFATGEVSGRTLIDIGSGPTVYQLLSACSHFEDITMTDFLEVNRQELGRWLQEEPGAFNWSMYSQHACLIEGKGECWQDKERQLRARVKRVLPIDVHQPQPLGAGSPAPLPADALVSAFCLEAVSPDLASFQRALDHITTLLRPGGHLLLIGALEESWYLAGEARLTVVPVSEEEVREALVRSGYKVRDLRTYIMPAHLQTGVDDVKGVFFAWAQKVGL
Kind of data set: Binding affinity to human free PNMT.

Data set [2] is described as follows: Binding affinity to human PNMT-S-adenosyl-L-methionine complex.
The target of data set [3] is Phenylethanolamine N-methyltransferase (Homo sapiens, UniProt P11086, V53A). Kind of data set: (§1) Activity of human PNMT V53A mutant assessed as phenylethanolamine methylation. Put shortly:
(§2)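 C-terminally His6-tagged human PNMT mutants made by site-directed mutagenesis, expressed in E. coli BL21(DE3)-pLysS, and purified by Ni affinity then gel filtration. Steady-state kinetics used 50 mM potassium phosphate pH 8.0 with [3H]-AdoMet and phenylethanolamine, each varied between 0.3 and 3 × Km. Incubation was 30 min at 30 °C, quenched with borate pH 10, extracted into toluene/isoamyl alcohol, and counted by scintillation.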

Data set [4] addresses Phenylethanolamine N-methyltransferase (Homo sapiens, UniProt P11086, E219A). Kind of data set: (§3) Activity of human PNMT E219A mutant assessed as phenylethanolamine methylation. A digest of the protocol: as §2
Data set [5] addresses Phenylethanolamine N-methyltransferase (Homo sapiens, UniProt P11086, D267A). Description: Activity of human PNMT D267A mutant assessed as phenylethanolamine methylation.
Data set [6] deals with Phenylethanolamine N-methyltransferase (Homo sapiens, UniProt P11086, K57A). Kind of data set: (§4) Activity of human PNMT K57A mutant assessed as phenylethanolamine methylation. A digest of the protocol:
as §2

For data set [7], the target named is Phenylethanolamine N-methyltransferase (Homo sapiens, UniProt P11086, D267N). Kind of data set: (§5) Activity of human PNMT D267N mutant assessed as phenylethanolamine methylation. A digest of the protocol:
as §2

Data set [8] addresses T1, Phenylethanolamine N-methyltransferase. Description: Activity of human wild type PNMT assessed as phenylethanolamine methylation.
Substrate in data set [9]: NCC(O)c1ccc(Cl)c(Cl)c1
Described as §1. Put shortly:
as §2

Substrate in data set [10]: C[S+](CC[C@H](N)C(=O)[O-])C[C@H]1O[C@@H](n2cnc3c(N)ncnc32)[C@H](O)[C@@H]1O
The description is as §1. A digest of the protocol: as §2

Substrate in data set [11]: NCC(O)c1ccc(Cl)c(Cl)c1
The data set is described as §4. A digest of the protocol: as §2

Substrate in data set [12]: C[S+](CC[C@H](N)C(=O)[O-])C[C@H]1O[C@@H](n2cnc3c(N)ncnc32)[C@H](O)[C@@H]1O
The data set is described as §4. A digest of the protocol: as §2

Substrate in data set [13]: NCC(O)c1ccc(Cl)c(Cl)c1
The description is as §5. A digest of the protocol: as §2

Substrate in data set [14]: C[S+](CC[C@H](N)C(=O)[O-])C[C@H]1O[C@@H](n2cnc3c(N)ncnc32)[C@H](O)[C@@H]1O
The description is as §5. A digest of the protocol: as §2

Substrate in data set [15]: NCC(O)c1ccc(Cl)c(Cl)c1
The data set is described as §3. A digest of the protocol:
as §2

Substrate in data set [16]: C[S+](CC[C@H](N)C(=O)[O-])C[C@H]1O[C@@H](n2cnc3c(N)ncnc32)[C@H](O)[C@@H]1O
Described as §3. Put shortly: as §2

Substrate in data set [17]: NCC(O)c1ccc(Cl)c(Cl)c1
As to conditions: Homo sapiens.

Substrate in data set [18]: C[S+](CC[C@H](N)C(=O)[O-])C[C@H]1O[C@@H](n2cnc3c(N)ncnc32)[C@H](O)[C@@H]1O
As to conditions: Homo sapiens.

Substrate in data set [19]: NCC(O)c1ccc(Cl)c(Cl)c1
As to conditions: Homo sapiens. The source holds these as a separate data set.

Substrate in data set [20]: C[S+](CC[C@H](N)C(=O)[O-])C[C@H]1O[C@@H](n2cnc3c(N)ncnc32)[C@H](O)[C@@H]1O
As to conditions: Homo sapiens. This is another data set of the same source.

Sequence of Phenylethanolamine N-methyltransferase (Homo sapiens, UniProt P11086, D267A) (P11086 whole entry D267A): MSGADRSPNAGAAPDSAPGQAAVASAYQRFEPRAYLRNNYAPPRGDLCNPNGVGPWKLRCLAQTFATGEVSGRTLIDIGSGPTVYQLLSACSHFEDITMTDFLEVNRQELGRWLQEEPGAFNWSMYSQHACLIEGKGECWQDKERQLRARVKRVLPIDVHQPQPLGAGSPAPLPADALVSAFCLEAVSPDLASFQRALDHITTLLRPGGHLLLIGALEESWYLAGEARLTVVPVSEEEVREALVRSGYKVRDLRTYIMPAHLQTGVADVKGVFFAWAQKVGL
Sequence of Phenylethanolamine N-methyltransferase (Homo sapiens, UniProt P11086, E219A) (P11086 whole entry E219A): as the sequence (P11086 whole entry D267A) above, with E219A, A267D counted along it
Sequence of Phenylethanolamine N-methyltransferase (Homo sapiens, UniProt P11086, D267N) (P11086 whole entry D267N): as the sequence (P11086 whole entry D267A) above, with A267N counted along it
Sequence of Phenylethanolamine N-methyltransferase (Homo sapiens, UniProt P11086, V53A) (P11086 whole entry V53A): as the sequence (P11086 whole entry D267A) above, with V53A, A267D counted along it
Sequence of Phenylethanolamine N-methyltransferase (Homo sapiens, UniProt P11086, K57A) (P11086 whole entry K57A): as the sequence (P11086 whole entry D267A) above, with K57A, A267D counted along it

As for `CC(N)c1cccc(Cl)c1Cl` (stereo not given), the inhibition constant Ki came out at 1.33 µM in data set [1] and 0.072 µM in data set [2].
For `C[S+](CC[C@H](N)C(=O)[O-])C[C@H]1O[C@@H](n2cnc3c(N)ncnc32)[C@H](O)[C@@H]1O` (stereo not given in full) [ADEMETIONINE], the dissociation constant Kd in data set [3] was determined as 7.1 µM; in data set [4] it was 7.5 µM; in [5], 11 µM; in data set [6], 10.7 µM; in data set [7] it was 7.5 µM; in [8] it was 4.8 µM.

B1: Phenylethanolamine N-methyltransferase (Homo sapiens), P11086 V53A (protein)
chain: T1 sequence (P11086 whole entry) with V53A
Consider B1, for which the Michaelis-Menten constant (Km) worked out at 1630 µM in data set [9] and 9.6 µM in data set [10].

B2: Phenylethanolamine N-methyltransferase (Homo sapiens), P11086 K57A (protein)
chain: T1 sequence (P11086 whole entry) with K57A
Turning to B2, the Michaelis-Menten constant (Km) turned out to be 1310 µM in [11] and 11.7 µM in data set [12].

B3: Phenylethanolamine N-methyltransferase (Homo sapiens), P11086 D267N (protein)
chain: T1 sequence (P11086 whole entry) with D267N
Turning to B3, the Michaelis-Menten constant (Km) in data set [13] turned out to be 1640 µM; in data set [14] it was 7.1 µM.

B4: Phenylethanolamine N-methyltransferase (Homo sapiens), P11086 E219A (protein)
chain: T1 sequence (P11086 whole entry) with E219A
Consider B4, for which the Michaelis-Menten constant (Km) turned out to be 580 µM in data set [15] and 7.1 µM in data set [16].

B5: Phenylethanolamine N-methyltransferase (Homo sapiens), P11086 D267A (protein)
chain: T1 sequence (P11086 whole entry) with D267A
Consider B5, for which the figures for the Km in data set [17] and in [18] were 2050 µM and 2.4 µM, respectively.

B6: Phenylethanolamine N-methyltransferase (Homo sapiens), P11086 (protein)
chain: T1 sequence (P11086 whole entry)
Consider B6, for which the Km worked out at 100 µM in [19] and 1.2 µM in data set [20].
